Screening results: PubChem BioAssay, several laboratories
eLon inh: inhibitors of E. coli Lon protease, primary screen, biochemical, fluorescence polarization | P0A9M0 | purified E. coli Lon protease | inhibition, % at 7.94 µM | hit rate 0.42% among 360,000 | AID 602123, 2011; in the data active = inhibition above about 13%, passing the limit was not always enough
Target sequence (P0A9M0 whole entry, looked up): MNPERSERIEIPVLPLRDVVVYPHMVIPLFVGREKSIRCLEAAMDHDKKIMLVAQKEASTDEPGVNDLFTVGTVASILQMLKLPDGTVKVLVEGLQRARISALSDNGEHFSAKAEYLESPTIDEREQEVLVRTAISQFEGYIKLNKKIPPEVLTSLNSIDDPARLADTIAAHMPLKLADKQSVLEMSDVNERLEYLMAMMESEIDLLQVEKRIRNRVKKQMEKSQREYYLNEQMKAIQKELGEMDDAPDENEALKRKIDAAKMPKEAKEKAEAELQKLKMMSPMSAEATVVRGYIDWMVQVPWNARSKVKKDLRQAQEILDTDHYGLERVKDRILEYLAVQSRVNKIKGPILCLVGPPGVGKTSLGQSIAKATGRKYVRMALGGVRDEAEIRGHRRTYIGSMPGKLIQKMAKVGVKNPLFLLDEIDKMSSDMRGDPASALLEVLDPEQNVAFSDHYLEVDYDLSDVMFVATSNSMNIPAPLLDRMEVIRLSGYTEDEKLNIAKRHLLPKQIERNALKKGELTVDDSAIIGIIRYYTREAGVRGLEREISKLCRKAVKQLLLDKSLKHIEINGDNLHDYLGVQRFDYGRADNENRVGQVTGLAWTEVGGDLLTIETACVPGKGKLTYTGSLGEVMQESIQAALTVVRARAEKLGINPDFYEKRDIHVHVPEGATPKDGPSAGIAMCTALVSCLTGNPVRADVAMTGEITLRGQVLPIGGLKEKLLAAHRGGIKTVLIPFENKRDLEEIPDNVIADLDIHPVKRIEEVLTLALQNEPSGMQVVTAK
TbMetRS inhib: T. brucei MetRS inhibitors, primary screen, biochemical, luminescence; inhibition, % at 11.9 µM; hit rate 0.4% among 360,000; purified T. brucei MetRS, ATP depletion, Kinase-Glo luminescence;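 active = inhibition above a per-plate cutoff of the control wells' mean inhibition plus 3 SD, cut at about 5.5% in these data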
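Measured by: Kinase-Glo luciferase luminescence reporting remaining unconsumed ATP. Material: purified T. brucei MetRS enzyme. Doses: 11.9 µM compound single dose, 0.9% DMSO. Medium: HEPES buffer containing pyrophosphatase, BSA, spermine, DTT. Times: 15 min preincubation, 2 h reaction, all 25 °C. Reagent: methionine, ATP and bulk E. coli tRNA.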
MT1-MMP act inh: blockers of MT1-MMP proenzyme processing, primary screen, HT1080 RFP-PRO-GFP cells, GFP/RFP fluorescence | hit rate 0.061% among 360,000 | GFP/RFP ratio fluorescence, overnight; percent of plate control window, DMSO zero | GFP/RFP ratio change, % at 20 µM;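 active = GFP/RFP ratio change of at least 30% with cell ATP level not reduced by more than half and red fluorescence within 50% of control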
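Material: RFP-PRO-GFP reporter HT1080 cells. Dosing: single-point 20 µM compound, 1% DMSO. Controls: DMSO and RFP-L50D-GFP cell wells. Timing: cells overnight before dosing, compound overnight, 37 °C, 5% CO2. Measure: GFP/RFP fluorescence ratio.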
SKN-1 block: suppressors of acrylamide-induced Pgst-4::GFP reporter in worms, primary screen, SKN-1 inhibitor project, whole organism, uHTS, GFP/RFP fluorescence ratio, strain VP596. C. elegans VP596 Pgst-4::GFP/RFP ratio, 24 h. inhibition, % at 21.8 µM. hit rate 0.49% among 360,000;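 active = interference check ratio from 0.5 to 1.5 plus GFP to RFP signal ratio inhibition reaching or exceeding a fixed threshold, cut at about 30% in these data, passing the limit was not always enough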
iPSC survival up: enhancers of single-cell hiPSC survival, primary screen, ATPlite luminescence. 100% = ROCK inhibitor wells, 0% = DMSO. survival enhancement, % at 20 µM. hit rate 0.044% among 360,000; in the data active = survival enhancement above about 18%;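 note: cells exposed to compounds for 16 hours before the ATP read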
PREPL inh: PREPL enzyme inhibitors, primary screen, biochemical, fluorescence polarization; inhibition, % at 5.96 µM; AID 2751, 2010; hit rate 0.68% among 320,000; recombinant PREPL, fluorescence polarization activity-based probe; in the data active = inhibition above about 43%
Tb MetRS conf: T. brucei MetRS inhibitors, confirmation, biochemical, luminescence | shares compounds with TbMetRS inhib | T. brucei MetRS enzyme, luminescence (ATP depletion) | inhibition, % at 11.9 µM | hit rate 93% among 1,400 | AID 624412, 2012; in the data active = inhibition above about 7%
Jurkat cytotox: Jurkat T cell cytotoxicity, cytotoxicity control for T. brucei MetRS inhibitor project, luminescence, high throughput | Jurkat cells viability, ATP luminescence | inhibition, % at 8.3 µM | hit rate 12% among 1,400 | shares compounds with TbMetRS inhib | AID 624413, 2012; in the data active = inhibition above about 15%
Tb MetRS inh FP: T. brucei MetRS inhibitors, orthogonal assay for T. brucei MetRS inhibitor project, biochemical, fluorescence polarization. purified T. brucei MetRS. AID 651607, 2012. shares compounds with TbMetRS inhib. hit rate 44% among 1,400. inhibition, % at 11.9 µM; in the data active = inhibition above about 17%
Hits are given with their value; . = inactive; / = no result given. Compounds with a hit are over-represented: about 1.8% of the library has one in this group of screens.

SMILES | eLon inh | TbMetRS inhib | MT1-MMP act inh | SKN-1 block | iPSC survival up | PREPL inh | Tb MetRS conf | Jurkat cytotox | Tb MetRS inh FP
COc1cccc(CC(Cc2nc3ccccc3[nH]2)c2nc3ccccc3[nH]2)c1 (centres undefined) | . | 9.3 | . | . | . | . | 12 | . | .
CC1(C)CC(N2CCN(CCO)CC2)=CC(=S)N1 | . | 6.2 | . | . | . | . | . | . | .
CCNC(=O)C1(C)CCCN1C(=O)c1ccc(-c2ccccc2)cc1 (centres undefined) | . | . | . | . | . | / | / | / | /
Cc1cc(Br)ccc1OCCCCNCCO | . | 6.1 | . | . | . | . | 11 | . | .
CN(C)C(=O)c1cc2c(c(-c3cccc(-c4ccccc4F)c3)n1)[C@@H](CCO)N(S(C)(=O)=O)C2 | . | . | . | . | . | / | / | / | /
Cc1ccc(C(=O)NNC(=O)CSc2nnc(-c3ccccc3)n2Cc2ccccc2)cc1 | . | . | . | . | . | . | / | / | /
c1ccc2c(c1)ccc1[nH]c3c(c12)CCCC3 | . | . | . | . | . | / | / | / | /
Cc1ccc(NC(=O)CCNS(=O)(=O)c2cc(Br)cnc2N)cc1Cl | . | 44.0 | . | . | . | . | 58.4 | . | 21.5
CCCCN(C(=O)C1CC(=O)N(Cc2ccc(C)cc2)C1)c1c(N)n(CCCC)c(=O)[nH]c1=O (centres undefined) | . | . | . | . | . | . | / | / | /
CC(C)OCCCN1CC(=O)N2C(c3cccc([N+](=O)[O-])c3)c3[nH]c4ccccc4c3C[C@H]2C1=O (some centres undefined) | . | 93 | . | . | . | . | 95 | . | 85
Cc1cc(C(=O)NCC(=O)Nc2c(C)cccc2C)c2ccccc2n1 | . | 10.9 | . | . | . | . | . | . | .
COc1cccc(CNc2ncnc3cc(Cl)ccc23)c1 | . | 12 | . | . | . | / | 20 | . | .
CN(C)CCNC(=O)c1ccc(COc2ccc(Cl)cc2Cl)cc1 | . | 9.7 | . | . | . | . | 16 | 27 | .
Cn1c(NC(=O)CCC2CCCCC2)cc(=O)n(C)c1=O | . | . | . | . | . | . | / | / | /
CC1(C(=O)NS(=O)(=O)Cc2cccc(Cl)c2)CCN1C(=O)CCc1cccs1 (centres undefined) | . | . | . | . | . | / | / | / | /
C=CCNC(=S)NNC(=O)c1ccc(=O)n(Cc2ccc(Cl)cc2Cl)c1 | . | 34 | . | . | . | . | 44 | . | 32
Cc1nnc(NC(=O)CSc2nnc3c(n2)[nH]c2ccc(Br)cc23)s1 | . | 12 | . | . | . | . | 63 | . | 54
CCN1C(=O)C(CC(=O)Nc2ccc(OC)cc2)N(CCN2CCOCC2)C1=S (centres undefined) | . | . | . | . | . | . | / | / | /
CCN1C(=O)C(CC(=O)Nc2ccc(OC)cc2)N(CCc2ccccc2F)C1=S (centres undefined) | . | 33.5 | . | . | . | . | 33.6 | 18.1 | 21.3
CN(C)CCCCOc1ccc(Br)cc1Cl | . | 8.0 | . | . | . | . | 20.6 | . | .
O=C(Nc1ccc(Cl)cc1)Nc1csc([N+](=O)[O-])c1 | . | 12 | . | . | . | . | 22 | 73 | 22
CN(C)S(=O)(=O)c1cccc(NC(=O)Cc2ccc(Cl)cc2)c1 | . | 14.9 | . | . | . | . | 27.3 | . | 20.8
C=CCNCCCCOc1ccc(Br)cc1C | . | . | . | . | . | . | / | / | /
O=C(Nc1ccc(Cl)cc1)Nc1ccccc1CC[N+](=O)[O-] | . | 37 | . | . | . | . | 66 | . | 30
CC/C(=N\NC(=O)c1ccc(CN(C)S(=O)(=O)c2ccc(C)cc2)cc1)c1ccc(OC(F)F)cc1 | . | . | . | . | . | . | / | / | /
SMILES | eLon inh | TbMetRS inhib | MT1-MMP act inh | SKN-1 block | iPSC survival up | PREPL inh | Tb MetRS conf | Jurkat cytotox | Tb MetRS inh FP
O=C1[C@@H]2Cc3c([nH]c4ccccc34)C(c3cccc(Br)c3)N2C(=O)CN1C1CCN(Cc2ccccc2)CC1 (some centres undefined) | . | 41.4 | . | . | . | . | 54.1 | . | 27.8
COc1cc(NC(=O)CCN2CC(C)OC(C)C2)cc(OC)c1 (centres undefined) | . | 5.8 | . | . | . | . | . | . | .
Cc1oc(C(C)(C)C)cc1C(=O)N1CCCC1C(=O)O (centres undefined) | . | . | . | . | . | . | / | / | /
COc1ccc(NC(=O)CC2C(=O)N(C)C(=S)N2Cc2ccco2)cc1 (centres undefined) | . | . | . | . | . | . | / | / | /
OC(c1cc(F)cc(Cl)c1)c1ncc(-c2ccc3ccccc3c2)[nH]1 (centres undefined) | . | 76 | . | . | . | / | 92 | . | 75
O=C(COC(=O)c1cc(=O)[nH]c2ccccc12)Nc1ccc(Cl)cn1 | . | . | . | . | . | . | / | / | /
CSc1nc2c(=S)[nH]c(=S)[nH]c2s1 | . | . | . | . | . | / | / | / | /
O=C(CSc1nnc(CCc2nc3ccccc3[nH]2)n1-c1ccccc1)NCc1ccccc1 | . | 6.2 | . | . | . | . | 9.2 | . | .
COc1ccc(Nc2cc(C(=O)NCCCN3CCOCC3)c3ccccc3n2)cc1 | . | . | . | . | . | . | / | / | /
COc1ccc(S(=O)(=O)N2CCCC2CNC(=O)C(=O)Nc2ccc(F)cc2)cc1 (centres undefined) | . | . | . | . | . | . | / | / | /
O=C1CC(c2ccc(F)cc2)CC2=C1C(c1ccc([N+](=O)[O-])o1)Nc1ccccc1N2 (centres undefined) | . | 6.9 | . | . | . | . | . | . | .
COc1ccc(CN(CCN(C)C)c2ccccn2)cc1 | . | . | . | . | . | . | / | / | /
CN(CCc1ccccc1)C(C(=O)c1ccc2c(c1)OCO2)c1nnnn1-c1ccccc1NC(=O)OC(C)(C)C (centres undefined) | / | . | . | . | / | / | / | / | /
Cc1cc2nccc(-c3ccccn3)n2n1 | . | . | . | . | . | . | / | / | /
